From ChEMBL document CHEMBL1122900, “Effects of alkyl and aryl substitution on the myocardial specificity of radioiodinated phosphonium, arsonium, and ammonium cations” (J Med Chem, 1985)

Key:
Rattus norvegicus [1] = assay: Evaluated for the distribution of radioactivity in tissues of female Fischer rats heart after 30 minutes intravenous administration; dose/g, range 1.39-2.43; format: ADME, organism-based; conditions: in vivo, 0.5 h
Rattus norvegicus [2] = assay: Evaluated for the distribution of radioactivity in tissues of female Fischer rats lungs after 5 minutes intravenous administration; dose/g, range 0.96-1.35; format: ADME, organism-based, Lung; conditions: in vivo
Method in brief: (§1)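 Female Fischer 344 rats (10-12 weeks, 170-200 g), fed ad libitum, got a single iv tail-vein injection under ether anaesthesia of the 125I-labelled cation (2.85-8.38 μCi). The tracer was dissolved in Me2SO, diluted with saline to 1% Me2SO and filtered. At the set times rats were killed by cervical fracture and blood taken by cardiac puncture. Organs were rinsed, blotted, weighed and gamma-counted against injectate standards. Results are %dose/g, mean and range, n=5. Thyroid weight was taken as 7.5 mg/100 g body weight.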

Rattus norvegicus [3] = assay: Evaluated for the distribution of radioactivity in tissues of female Fischer rats thyroid after 5 minutes intravenous administration; dose/g, range 13-18; format: ADME, organism-based, Thyroid gland; conditions: in vivo; method in brief: as §1
Rattus norvegicus [4] = assay: Evaluated for the distribution of radioactivity in tissues of female Fischer rats heart after 60 minutes intravenous administration; dose/g, range 1.93-3.58; format: ADME, organism-based; conditions: in vivo, 1 h
Rattus norvegicus [5] = assay: Evaluated for the distribution of radioactivity in tissues of female Fischer rats blood after 30 minutes intravenous administration; dose/g, range 0.19-0.24; format: ADME, organism-based; conditions: in vivo, 0.5 h
Rattus norvegicus [6] = assay: Evaluated for the distribution of radioactivity in tissues of female Fischer rats kidneys after 60 minutes intravenous administration; dose/g, range 4.62-5.60; format: ADME, organism-based, Kidney; conditions: in vivo, 1 h
Rattus norvegicus [7] = assay: Evaluated for the distribution of radioactivity in tissues of female Fischer rats liver after 60 minutes intravenous administration; dose/g, range 0.73-1.19; format: ADME, organism-based; conditions: in vivo, 1 h; method in brief: as §1
Rattus norvegicus [8] = assay: Evaluated for the distribution of radioactivity in tissues of female Fischer rats liver after 30 minutes intravenous administration; dose/g, range 1.51-2.23; format: ADME, organism-based; conditions: in vivo, 0.5 h
Rattus norvegicus [9] = assay: Evaluated for the distribution of radioactivity in tissues of female Fischer rats blood after 60 minutes intravenous administration; dose/g, range 0.13-0.15; format: ADME, organism-based; conditions: in vivo, 1 h
Rattus norvegicus [10] = assay: Evaluated for the distribution of radioactivity in tissues of female Fischer rats lungs after 30 minutes intravenous administration; dose/g, range 0.83-1.21; format: ADME, organism-based, Lung; conditions: in vivo, 0.5 h; method in brief: as §1
Rattus norvegicus [11] = assay: Evaluated for the distribution of radioactivity in tissues of female Fischer rats liver after 5 minutes intravenous administration; dose/g, range 3.12-4.56; format: ADME, organism-based; conditions: in vivo; method in brief: as §1
Rattus norvegicus [12] = assay: Evaluated for the distribution of radioactivity in tissues of female Fischer rats blood after 5 minutes intravenous administration; dose/g, range 0.40-0.45; format: ADME, organism-based; conditions: in vivo
Rattus norvegicus [13] = assay: Evaluated for the distribution of radioactivity in tissues of female Fischer rats thyroid after 30 minutes intravenous administration; dose/g, range 19-24; format: ADME, organism-based, Thyroid gland; conditions: in vivo, 0.5 h; method in brief: as §1
Rattus norvegicus [14] = assay: Evaluated for the distribution of radioactivity in tissues of female Fischer rats thyroid after 60 minutes intravenous administration; dose/g, range 35-53; format: ADME, organism-based, Thyroid gland; conditions: in vivo, 1 h; method in brief: as §1
Rattus norvegicus [15] = assay: Evaluated for the distribution of radioactivity in tissues of female Fischer rats kidneys after 5 minutes intravenous administration; dose/g, range 14.4-20.1; format: ADME, organism-based, Kidney; conditions: in vivo
Rattus norvegicus [16] = assay: Evaluated for the distribution of radioactivity in tissues of female Fischer rats lungs after 60 minutes intravenous administration; dose/g, range 0.81-1.13; format: ADME, organism-based, Lung; conditions: in vivo, 1 h; method in brief: as §1
Rattus norvegicus [17] = assay: Evaluated for the distribution of radioactivity in tissues of female Fischer rats heart after 5 minutes intravenous administration.; dose/g, range 2.20-2.97; format: ADME, organism-based; conditions: in vivo
Rattus norvegicus [18] = assay: Evaluated for the distribution of radioactivity in tissues of female Fischer rats kidneys after 30 minutes intravenous administration; dose/g, range 7.21-7.95; format: ADME, organism-based, Kidney; conditions: in vivo, 0.5 h
Rattus norvegicus [19] = assay: Evaluated for the distribution of radioactivity in tissues of female Fischer rats thyroid after 30 minutes intravenous administration; dose/g, range 4-7; format: ADME, organism-based, Thyroid gland; conditions: in vivo, 0.5 h; method in brief: as §1
Rattus norvegicus [20] = assay: Evaluated for the distribution of radioactivity in tissues of female Fischer rats liver after 30 minutes intravenous administration; dose/g, range 2.30-3.12; format: ADME, organism-based; conditions: in vivo, 0.5 h
Rattus norvegicus [21] = assay: Evaluated for the distribution of radioactivity in tissues of female Fischer rats lungs after 5 minutes intravenous administration; dose/g, range 0.51-0.66; format: ADME, organism-based, Lung; conditions: in vivo; method in brief: as §1
Rattus norvegicus [22] = assay: Evaluated for the distribution of radioactivity in tissues of female Fischer rats thyroid after 5 minutes intravenous administration; dose/g, range 5-8; format: ADME, organism-based, Thyroid gland; conditions: in vivo; method in brief: as §1
Rattus norvegicus [23] = assay: Evaluated for the distribution of radioactivity in tissues of female Fischer rats heart after 30 minutes intravenous administration; dose/g, range 0.95-1.44; format: ADME, organism-based; conditions: in vivo, 0.5 h
Rattus norvegicus [24] = assay: Evaluated for the distribution of radioactivity in tissues of female Fischer rats blood after 30 minutes intravenous administration; dose/g, range 0.07-0.09; format: ADME, organism-based; conditions: in vivo, 0.5 h
Rattus norvegicus [25] = assay: Evaluated for the distribution of radioactivity in tissues of female Fischer rats blood after 5 minutes intravenous administration; dose/g, range 0.10-0.14; format: ADME, organism-based; conditions: in vivo
Rattus norvegicus [26] = assay: Evaluated for the distribution of radioactivity in tissues of female Fischer rats liver after 5 minutes intravenous administration; dose/g, range 4.12-6.30; format: ADME, organism-based; conditions: in vivo; method in brief: as §1
Rattus norvegicus [27] = assay: Evaluated for the distribution of radioactivity in tissues of female Fischer rats lungs after 30 minutes intravenous administration.; dose/g, range 0.34-0.47; format: ADME, organism-based, Lung; conditions: in vivo, 0.5 h; method in brief: as §1
Rattus norvegicus [28] = assay: Evaluated for the distribution of radioactivity in tissues of female Fischer rats liver after 60 minutes intravenous administration; dose/g, range 1.08-2.31; format: ADME, organism-based; conditions: in vivo, 1 h; method in brief: as §1
Rattus norvegicus [29] = assay: Evaluated for the distribution of radioactivity in tissues of female Fischer rats blood after 60 minutes intravenous administration; dose/g, range 0.08-0.09; format: ADME, organism-based; conditions: in vivo, 1 h
Rattus norvegicus [30] = assay: Evaluated for the distribution of radioactivity in tissues of female Fischer rats kidneys after 60 minutes intravenous administration; dose/g, range 0.17-0.25; format: ADME, organism-based, Kidney; conditions: in vivo, 1 h
Rattus norvegicus [31] = assay: Evaluated for the distribution of radioactivity in tissues of female Fischer rats heart after 5 minutes intravenous administration; dose/g, range 0.90-1.46; format: ADME, organism-based; conditions: in vivo
Rattus norvegicus [32] = assay: Evaluated for the distribution of radioactivity in tissues of female Fischer rats thyroid after 60 minutes intravenous administration; dose/g, range 5-12; format: ADME, organism-based, Thyroid gland; conditions: in vivo, 1 h; method in brief: as §1
Rattus norvegicus [33] = assay: Evaluated for the distribution of radioactivity in tissues of female Fischer rats heart after 60 minutes intravenous administration; dose/g, range 1.05-1.57; format: ADME, organism-based; conditions: in vivo, 1 h
Rattus norvegicus [34] = assay: Evaluated for the distribution of radioactivity in tissues of female Fischer rats lungs after 60 minutes intravenous administration; dose/g, range 0.28-0.33; format: ADME, organism-based, Lung; conditions: in vivo, 1 h; method in brief: as §1
Rattus norvegicus [35] = assay: Evaluated for the distribution of radioactivity in tissues of female Fischer rats kidneys after 30 minutes intravenous administration; dose/g, range 0.24-0.31; format: ADME, organism-based, Kidney; conditions: in vivo, 0.5 h
Rattus norvegicus [36] = assay: Evaluated for the distribution of radioactivity in tissues of female Fischer rats kidneys after 5 minutes intravenous administration; dose/g, range 4.78-9.72; format: ADME, organism-based, Kidney; conditions: in vivo

CCCCCCCC[P+](C)(C)CCC/C=C/I.[I-]
Distribution (Rattus norvegicus [1]): 1.95% | Distribution (Rattus norvegicus [2]): 1.18% | Distribution (Rattus norvegicus [3]): 16% | Distribution (Rattus norvegicus [4]): 2.73% | Distribution (Rattus norvegicus [5]): 0.22% | Distribution (Rattus norvegicus [6]): 5.15% | Distribution (Rattus norvegicus [7]): 0.93% | Distribution (Rattus norvegicus [8]): 1.84% | Distribution (Rattus norvegicus [9]): 0.14% | Distribution (Rattus norvegicus [10]): 1.05% | Distribution (Rattus norvegicus [11]): 3.72% | Distribution (Rattus norvegicus [12]): 0.42% | Distribution (Rattus norvegicus [13]): 21% | Distribution (Rattus norvegicus [14]): 41% | Distribution (Rattus norvegicus [15]): 17.54% | Distribution (Rattus norvegicus [16]): 0.95% | Distribution (Rattus norvegicus [17]): 2.51% | Distribution (Rattus norvegicus [18]): 7.51%

CC[N+](CC)(CC)CCC/C=C/I.[I-]
Distribution (Rattus norvegicus [19]): 5% | Distribution (Rattus norvegicus [20]): 2.76% | Distribution (Rattus norvegicus [21]): 0.57% | Distribution (Rattus norvegicus [22]): 6% | Distribution (Rattus norvegicus [23]): 1.11% | Distribution (Rattus norvegicus [24]): 0.08% | Distribution (Rattus norvegicus [25]): 0.12% | Distribution (Rattus norvegicus [26]): 5.16% | Distribution (Rattus norvegicus [27]): 0.39% | Distribution (Rattus norvegicus [28]): 1.55% | Distribution (Rattus norvegicus [29]): 0.09% | Distribution (Rattus norvegicus [30]): 0.21% | Distribution (Rattus norvegicus [31]): 1.12% | Distribution (Rattus norvegicus [32]): 9% | Distribution (Rattus norvegicus [33]): 1.21% | Distribution (Rattus norvegicus [34]): 0.29% | Distribution (Rattus norvegicus [35]): 0.27% | Distribution (Rattus norvegicus [36]): 7.46%
